Screening results: PubChem, several laboratories
The list is not random: actives were taken first. Their share in the collection is about 0.75%.
p47phox inh – blocks human p47phox regulatory protein of NADPH oxidases. P14598. p47phox/p22phox peptide binding, fluorescence polarization, 2 h. inhibition, % at 24.7 µM. 0.53% of 220,000 active. AID 1274;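 active means inhibition above about 30%, limit read from the data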
Target sequence (P14598 whole entry, looked up): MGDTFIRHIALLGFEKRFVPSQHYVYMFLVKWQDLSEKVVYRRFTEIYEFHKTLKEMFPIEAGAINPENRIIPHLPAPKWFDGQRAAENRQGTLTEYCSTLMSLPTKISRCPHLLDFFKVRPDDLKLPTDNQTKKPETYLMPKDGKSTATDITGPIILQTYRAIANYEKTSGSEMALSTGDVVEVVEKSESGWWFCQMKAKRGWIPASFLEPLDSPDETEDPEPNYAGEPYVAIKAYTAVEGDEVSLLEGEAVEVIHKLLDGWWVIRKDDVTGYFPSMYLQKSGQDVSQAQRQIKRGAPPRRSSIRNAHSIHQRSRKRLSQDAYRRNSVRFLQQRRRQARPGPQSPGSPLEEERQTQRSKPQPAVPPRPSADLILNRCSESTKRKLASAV
TbHK1 inh – blocks Trypanosoma brucei hexokinase 1 activity | AID 1430 | inhibition, % at 10 µM | 0.11% of 220,000 active | recombinant TbHK1, G6PDH-coupled NADH A340;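 active means inhibition of 50% or more in the single-dose primary screen; inactive means inhibition below 50%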
Mdm2 ligase inh – Mdm2 E3 ligase (human) inhibition; Q00987; cell-based MDM2 ubiquitination luciferase reporter, 2 h; 0 = plate control, 100 = twice control, blank-subtracted; signal enhancement, % at 5 µM; 0.11% of 210,000 active; AID 1230;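 active means signal enhancement of 30% or more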;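 further: luminescence tracks abundance of the self-degrading MDM2-luciferase fusion protein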
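System: stable MDM2–luciferase fusion reporter cells / Input: 2000 cells seeded into each well / Schedule: 4 h settle plus 2 h compound, 37 °C / Compound: single-point 5 µM / Buffer or medium: cells held in DMEM / Benchmarks: control and blank well means / Evaluation: percent signal gain over controls, blank-subtracted / Measured by: luciferase luminescence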
Rad51 HR inh – blocks human Rad51 in homologous recombination | hRad51 DNA strand exchange, fluorescence dequenching | inhibition, % at 10 µM | 0.085% of 200,000 active;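 active means inhibition above 40% at the single screening dose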
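Material: human Rad51–ssDNA filaments; Probe or stimulus: labelled 47-mer dsDNA for strand exchange; Doses: single 10 µM dose; Incubation: 37 °C 15-min filament assembly, 30-min compound preincubation, 15-min exchange; Technique: FRET fluorescence dequenching, excitation 485 nm, emission 520 nm; Measure: Fluorescence-based percent inhibition, control- and blank-normalised; Benchmarks: plate control and blank wells.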
Large screens that a line does not name were inactive; ! = repeats disagree.

S=C(Nc1ccccc1Cl)NC1CCCCCC1	none
Cc1ccc(C(NC(=O)N2CCOCC2)=C(Cl)Cl)cc1F	p47phox inh 42
CC(=O)c1ccc(N2Cc3ccccc3C2=NC(=O)c2cccs2)cc1	p47phox inh 38
C=CCNc1oc(-c2ccc(OC)cc2)nc1C#N	Rad51 HR inh 89
CN1CCN(C2=C(Cl)C(=O)N(Cc3ccccc3)C2=O)CC1	Rad51 HR inh 52
CC1CC(C)CN(CC(=O)Nc2ccc3c(c2)OCCO3)C1 (stereo not drawn)	p47phox inh 32
CCN(CC)CCOc1ccc(/C(=C(/Cl)c2ccccc2)c2ccccc2)cc1	p47phox inh 51
O=C(N/N=C/c1ccc([N+](=O)[O-])o1)c1cc2c(ccc3ccccc32)o1	p47phox inh 30
O=c1c2ccccc2nc(/C=C/c2ccc([N+](=O)[O-])o2)n1CCCO	p47phox inh 35
O=C(CSC1=NNC(c2ccccn2)S1)Nc1ccc(C(F)(F)F)cc1 (stereo not drawn)	Mdm2 ligase inh 37
O=C(Nc1ccc2c(c1)OCCO2)c1cccc(S(=O)(=O)N2CCCCC2)c1	Rad51 HR inh 122
COc1ccc(/C=N/NC(=O)CNC(=O)COc2ccccc2)cc1	none
Cc1ccc(-n2c(Cc3cccs3)nnc2SCC(=O)Nc2ccc(F)c(F)c2)cc1	p47phox inh 75
Cc1ccc(OCC(=O)NNc2c3ccccc3nc3ccccc23)cc1	p47phox inh 30
NC(=O)NC(=O)COC(=O)c1cccc(S(=O)(=O)N2CCCCCC2)c1	Rad51 HR inh 46 (no result: Mdm2 ligase inh)
Cc1cc(C(=O)Nc2cccnc2)cs1	Rad51 HR inh 77
CC(=O)Nc1ccc2c(c1)OCCO2	none (no result: p47phox inh)
COc1ccc(N2CCN(C(=O)c3cn(C)c(=O)c4c3c3ccccc3n4C)CC2)cc1	Rad51 HR inh 132
CCOC(=O)c1c(C)oc2c1c(CN1CCN(CCO)CC1)c(O)c1ccccc12	p47phox inh 38
Cc1ccc(-c2nnc(-c3ccc4c(c3)OCO4)o2)cc1	p47phox inh 131
O=C(NCc1ccco1)C1CCCCN1S(=O)(=O)c1ccc(F)cc1 (stereo not drawn)	none
O=C(Nc1ccc2c(c1)OCCO2)c1c(F)c(F)c(F)c(F)c1F	p47phox inh 63
CC1=C(C(=O)NC(C)CCc2ccccc2)C2(CCC(C)CC2)OC1=O (stereo not drawn)	Mdm2 ligase inh 36
CCOc1ccc(-n2c(SCC(=O)Nc3ccccc3CC)nc3n[nH]c(C)c3c2=N)cc1	none
COc1ccc(NC(=O)C2CC(c3cc(OC)c(OC)c(OC)c3)=NO2)cc1OC (stereo not drawn)	none
O=C(COC(=O)c1ccc(Cl)cc1O)NCCN1C(=O)CSC1=O	none (no result: Mdm2 ligase inh)
Cc1nn(-c2nnc(NCc3ccccc3)nn2)c(C)c1Br	Mdm2 ligase inh 34
c1ccc(-c2nccc(-c3ccc(-n4cnc5ccccc54)cc3)n2)cc1	p47phox inh 46 (no result: Rad51 HR inh)
COc1cccc(/C=N/NC(=O)CNC(=O)COc2ccccc2)c1O	p47phox inh 82 (no result: Rad51 HR inh)
CNC(=S)NNC(=O)CNc1ccc(C)c(Cl)c1	p47phox inh active
CCOc1cc(N2CCOCC2)c(OCC)cc1NC(=O)c1cc(-c2ccco2)nc2ccccc12	p47phox inh 30
CCOC(=O)C(=NCC1CCCO1)NNc1ccccc1Cl (stereo not drawn)	Rad51 HR inh 44 (no result: Mdm2 ligase inh)
O=C(CSc1nnc(Cc2ccccc2)n1C1CCCCC1)N1CCOCC1	p47phox inh 98
CN1c2ccccc2N(C)C1(C)c1ccccc1	p47phox inh 70
Cn1c2ccccc2c(=O)c2c(=O)n(C3CCCCCC3)c(C3CCCCC3)nc21	p47phox inh 45
O=C(N/N=C/c1ccc([N+](=O)[O-])o1)c1cc2ccccc2o1	none
CC1(C)CC(=O)C=C(c2ccc3[nH]ccc3c2)C1	none (no result: p47phox inh, TbHK1 inh, Mdm2 ligase inh)
CCN1c2ccccc2N(C)C1(C)c1ccccc1 (stereo not drawn)	p47phox inh 63
CCCN(CCC)C(C)C(=O)NCC1(c2ccccc2)CCCC1 (stereo not drawn)	none
CCn1c(SCC(=O)N2CCc3ccccc32)nnc1-c1c[nH]c2ccccc12	none
COc1cc(NC(=O)c2cnc(N)s2)cc(C(=O)Nc2cccc(C(F)(F)F)c2)c1	Mdm2 ligase inh 32
Cc1ccc(Cl)cc1NC1=C/C(=N\S(=O)(=O)c2cccs2)c2ccccc2C1=O	p47phox inh 84
COc1cc(-c2nnn(CC#N)n2)ccc1OCc1ccccc1	none
O=C(/C=C/c1ccccc1)OCCCN=C1NS(=O)(=O)c2ccccc21	none
CCN(CC)c1ncnc2c1cnn2Cc1ccc(Cl)cc1	none
Cc1ccc(C(NC(=O)N2CCOCC2)C(Cl)Cl)cc1F (stereo not drawn)	none
NC(=O)C1CCN(C2CC(=O)N(c3ccc(F)c(Cl)c3)C2=O)CC1 (stereo not drawn)	none
Cc1cc(-n2cc(Br)c(=O)[nH]c2=O)nc(-c2ccccc2)n1	none (no result: Mdm2 ligase inh, Rad51 HR inh)
Cc1cc(C)n(-c2nnc(NCc3ccc(Cl)cc3)nn2)n1	none
COCCn1c(=O)[nH]c(=O)c2c1nc(-c1ccc(-c3ccc(Cl)cc3[N+](=O)[O-])o1)n2Cc1ccccc1	none
Cc1c(Cl)cccc1NC(=O)CNCc1ccccc1F	none
CN1C(=O)N(C)C2(c3ccccc3)NC(=O)NC12c1ccccc1 (stereo not drawn)	none
O=C(SCC(O)C(O)CS)c1cccs1 (stereo not drawn)	none
CCCCc1ccc(NC(=O)N2CCNC(=O)C2CC(=O)Nc2ccsc2C(=O)OC)cc1 (stereo not drawn)	none
Cc1ccc(CNC(=O)CCc2nc(-c3cccs3)no2)cc1	p47phox inh 200
COCCn1c(SCC(=O)N2CCCc3ccccc32)nc2ccccc2c1=O	p47phox inh 68
CCN(CC)CC(=O)c1ccc(-c2ccccc2)cc1	none
O=C1/C(=C/c2ccc([N+](=O)[O-])cc2)C=C(c2ccccc2)N1c1ccc(O)cc1	p47phox inh 56
Cc1cccc(N2CCN(C(=O)CN3C(=O)C4CC=CCC4C3=O)CC2)c1C (stereo not drawn)	none
O=C(CN1C(=O)C2CC=CCC2C1=O)Nc1nccs1 (stereo not drawn)	Rad51 HR inh 52 (no result: TbHK1 inh)
Cn1c2ccccc2c(=O)c2c(=O)n(-c3ccccc3)c(C3CCCCC3)nc21	none
CCOc1cc(N2CCOCC2)c(OCC)cc1NC1=NCCCCC1	p47phox inh 60
c1ccc(CSc2ncccn2)cc1	none
CN(C1CCCCC1)S(=O)(=O)c1ccc2c(c1)c(=O)c(C(=O)NCCN1CCCC1)cn2C	p47phox inh 51
COc1ccc(NS(=O)(=O)c2ccc(N3CCOCC3)c(NC(=O)c3ccc(F)cc3)c2)cc1	none
COc1ccc(C(=O)/C=C/C(=O)N(CC(=O)NC2CCCCC2)Cc2ccc(F)cc2)c(O)c1	p47phox inh 33
COC(Cn1c2c(c3cc(C)ccc31)CCCC2NCc1ccccc1)OC (stereo not drawn)	none (no result: Rad51 HR inh)
Cc1cccn2c(CNC3CCCc4ccccc43)c(C(=O)N3CCCCC3)nc12 (stereo not drawn)	none (no result: Rad51 HR inh)
CCCN(CC(=O)Nc1ccc(F)c(F)c1F)CC(=O)Nc1c(Cl)cccc1Cl	none
COc1ccccc1-n1c(C)nc2cc(C(=O)O)ccc21	p47phox inh 39
